Measurements reported in ChEMBL document CHEMBL4325832, “Novel Benzazole Derivatives Endowed with Potent Antiheparanase Activity” (J Med Chem, 2018).
One block for each molecule: values may come before it. Activity calls are given as the source filed them. The rule behind the calls is not given here.

Tests used:
[1] = tested on: U2OS; test: Antiproliferative activity against human U2OS cells after 3 days by SRB assay
[2] = tested on: HT-1080; test: Antiproliferative activity against human HT1080 cells after 3 days by SRB assay
[3] = tested on: U-87 MG; test: Antiproliferative activity against human U87MG cells after 3 days by SRB assay
[4] = biological target: T1, Heparanase (Homo sapiens, UniProt Q9Y251); test: Inhibition of recombinant HPSE GS3 (unknown origin) using fondaparinux as substrate incubated for 3 hrs in absence of light by WST1 based colorimetry
T1 sequence (Q9Y251 whole entry): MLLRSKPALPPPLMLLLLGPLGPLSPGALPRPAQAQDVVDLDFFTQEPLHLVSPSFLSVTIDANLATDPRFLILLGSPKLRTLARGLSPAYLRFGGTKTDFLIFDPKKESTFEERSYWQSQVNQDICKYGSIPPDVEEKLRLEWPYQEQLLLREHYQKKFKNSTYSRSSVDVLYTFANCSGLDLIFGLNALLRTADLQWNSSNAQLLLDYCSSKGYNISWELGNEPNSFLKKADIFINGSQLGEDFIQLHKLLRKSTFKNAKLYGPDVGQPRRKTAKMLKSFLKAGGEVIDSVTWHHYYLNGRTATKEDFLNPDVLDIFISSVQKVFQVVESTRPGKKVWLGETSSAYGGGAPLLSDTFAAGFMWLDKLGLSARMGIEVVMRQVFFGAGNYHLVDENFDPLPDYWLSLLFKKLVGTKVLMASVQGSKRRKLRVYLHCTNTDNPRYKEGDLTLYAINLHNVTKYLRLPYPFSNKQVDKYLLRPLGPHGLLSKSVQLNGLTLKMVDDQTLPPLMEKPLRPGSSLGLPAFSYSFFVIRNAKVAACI

[5] = tested on: U-87 MG; test: Inhibition of cell invasion in human U87MG cells at 10 uM after 24 hrs by SRB staining based matrigel invasion chamber assay relative to control; assay type: functional, U-87MG ATCC
Procedure, shortened: (§1)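 HT1080, U87MG and U2OS cells pretreated with compound in complete medium for 24 h, harvested, resuspended in serum-free medium and seeded at 2.5 × 10^4 cells/filter into Growth Factor Reduced Matrigel-coated Transwell upper chambers. Same concentration in both upper and lower chambers. After 24 h, invaded cells SRB-stained and counted under microscope at 40X-100X. Student's 2-tailed t test, P<0.05.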

[6] = tested on: U2OS; conditions: Homo sapiens, 10 uM
[7] = tested on: HT-1080; test: Inhibition of cell invasion in human HT1080 cells at 10 uM after 24 hrs by SRB staining based matrigel invasion chamber assay relative to control; assay type: functional; procedure, shortened: as §1
[8] = tested on: U2OS; test: Inhibition of cell invasion in human U2OS cells at 10 uM after 24 hrs by SRB staining based matrigel invasion chamber assay relative to control; conditions: read-out: INH
[9] = tested on: A204; conditions: Homo sapiens, 1.5 uM
[10] = organism: Homo sapiens; test: Anti-invasive activity against human CME1 cells after 24 hrs by SRB staining based matrigel invasion chamber assay; assay type: functional, cell-based
Procedure, shortened: (§2)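 CME-1 or A204 cells pretreated with drug in complete medium for 24 h, then resuspended in serum-free medium and placed in upper chamber of Growth Factor Reduced Matrigel-coated Transwells (1.2 × 10^5 CME-1 or 1.8 × 10^5 A204 cells/filter). Same drug concentration in both upper and lower chambers, 24 h. Invaded cells SRB-stained and counted microscopically. DMSO final 0.5% (CME-1) or 0.25% (A204).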

[11] = organism: Homo sapiens; conditions: 1.5 uM
[12] = Antiproliferative activity against human CME1 cells assessed as inhibition of cell proliferation at 3.1 uM after 24 hrs by cell counting analysis relative to control; assay type: functional; design: scale not given: the % may be the effect or the level left
Procedure, shortened: (§3)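 CME-1 or A204 cells in RPMI plus 10% FBS, exposed to drug in DMSO or solvent alone for 24 h. Proliferation assessed by cell counting and expressed as percent inhibition versus control. DMSO final 0.5% (CME-1) or 0.25% (A204).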

[13] = tested on: U-87 MG; test: Inhibition of cell invasion in human U87MG cells at 1 uM after 24 hrs by SRB staining based matrigel invasion chamber assay relative to control; assay type: functional, U-87MG ATCC; procedure, shortened: as §1
[14] = tested on: A204; test: Anti-invasive activity against human A204 cells after 24 hrs by SRB staining based matrigel invasion chamber assay; assay type: functional, cell-based; procedure, shortened: as §2
[15] = tested on: HT-1080; test: Inhibition of cell invasion in human HT1080 cells at 1 uM after 24 hrs by SRB staining based matrigel invasion chamber assay relative to control; assay type: functional; conditions: HT-1080, 24 h; procedure, shortened: as §1
[16] = Antiproliferative activity against human CME1 cells after 72 hrs by cell counting analysis
[17] = tested on: A204; test: Antiproliferative activity against human A204 cells after 72 hrs by cell counting analysis; conditions: A204, 72 h
[18] = tested on: HT-1080; test: Downregulation of HPSE1 mRNA expression in human HT1080 cells at 1 uM after 24 hrs by qPCR analysis; assay type: functional, cell-based
Procedure, shortened: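 HT1080 cells treated 24 h with compound at 1 μM. Total RNA extracted and reverse-transcribed. HPSE-1 mRNA quantified by real-time qPCR using the ΔΔCt method, […]. Expressed as percent of untreated cells.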

[19] = tested on: U2OS; test: Inhibition of cell invasion in human U2OS cells at 1 uM after 24 hrs by SRB staining based matrigel invasion chamber assay relative to control; assay type: functional; procedure, shortened: as §1
[20] = tested on: A204; test: Antiproliferative activity against human A204 cells assessed as inhibition of cell proliferation at 3.1 uM after 24 hrs by cell counting analysis relative to control; assay type: functional; design: scale not given: the % may be the effect or the level left; procedure, shortened: as §3

- IC50 ([1]; u2os): Not Active
- IC50 ([2]; ht-1080): Not Active
- IC50 ([3]; u-87mg atcc): Not Active
SMILES: COc1ccc(C(=O)Nc2ccc(CNc3ccc(-c4nc5cc(CC(=O)NCC(=O)O)ccc5o4)cc3F)cc2)cc1Br

- IC50 [4]: > 10 µM
SMILES: COc1ccc(C(=O)Nc2ccc(CNc3ccc(-c4nc5cc(CC(=O)N[C@@H](CCCCN)C(=O)O)ccc5o4)cc3F)cc2)cc1Br

- IC50 ([1]; u2os): Not Active
- IC50 ([2]; ht-1080): Not Active
- IC50 ([3]; u-87mg atcc): Not Active
SMILES: COc1ccc(C(=O)Nc2ccc(CNc3ccc(-c4nc5cc(CC(=O)N[C@@H](CCC(=O)O)C(=O)O)ccc5o4)cc3F)cc2)cc1Br
- inhibition at 10 µM [5]: 50 to 90%
- inhibition [6]: inactive
- inhibition at 10 µM ([7]; HT-1080, 24 h): 50 to 90%

- IC50 [4]: > 10 µM
SMILES: COc1ccc(C(=O)Nc2ccc(CNc3ccc(-c4nc5cc(CC(=O)NCB(O)O)ccc5o4)cc3F)cc2)cc1Br

- IC50 ([1]; u2os): Not Active
- IC50 ([2]; ht-1080): Not Active
- IC50 [4]: 0.64 µM
- IC50 ([3]; u-87mg atcc): Not Active
SMILES: COc1ccc(C(=O)Nc2ccc(CNc3ccc(-c4nc5cc(CC(=O)NCC(=O)O)ccc5[nH]4)cc3F)cc2)cc1Br
- inhibition ([5]; U-87MG ATCC): inactive
- inhibition at 10 µM [8]: < 50%
- inhibition [7]: inactive

- IC50 ([1]; Homo sapiens, U2OS, 72 h): 1.7 µM
- IC50 ([2]; Homo sapiens, HT-1080, 72 h): 8.7 µM
- IC50 ([3]; Homo sapiens, U-87 MG, 72 h): 2.8 µM
SMILES: COc1ccc(C(=O)Nc2ccc(CNc3ccc(-c4nc5ccccc5[nH]4)cc3F)cc2)cc1Br
- inhibition [9]: inactive
- Activity [10]: Dose-dependent effect
- inhibition [11]: inactive
- Activity [12]: 15%
- inhibition at 1 µM [13]: 50 to 90%
- Activity [14]: Dose-dependent effect
- inhibition at 1 µM [15]: 50 to 90%
- IC50 [16]: 3.9 µM
- IC50 [17]: 3.4 µM
- Activity [18]: Active
- inhibition at 1 µM [19]: 50 to 90%
- Activity [20]: 5%

- IC50 [4]: > 10 µM
SMILES: COc1ccc(C(=O)Nc2ccc(CNc3ccc(-c4nc5cc(CC(=O)O)ccc5o4)cc3)cc2)cc1Br

- IC50 ([1]; Homo sapiens, U2OS, 72 h): 2.1 µM
- IC50 ([2]; Homo sapiens, HT-1080, 72 h): 3.1 µM
- IC50 ([3]; Homo sapiens, U-87 MG, 72 h): 2.7 µM
SMILES: COc1ccc(C(=O)Nc2ccc(CNc3ccc(-c4nc5ccccc5[nH]4)cc3)cc2)cc1Br
- inhibition at 1 µM [13]: 50 to 90%
- inhibition at 1 µM [15]: 50 to 90%
- Activity [18]: inactive
- inhibition at 1 µM [19]: 50 to 90%

- IC50 [4]: > 10 µM
SMILES: COc1ccc(C(=O)Nc2ccc(CNc3ccc(-c4nc5cc(CC(=O)O)ccc5[nH]4)cc3)cc2)cc1Br
